Screens: PubChem BioAssay, several laboratories
Most compounds without a hit are left out; they make up all but 0.74% or so of the library.
Arbovirus anti: arbovirus infection inhibition; arbovirus infection cell-based antiviral screen; inhibition, % at 10 µM; AID 1251; hit rate 0.37% among 200,000; in the data active means inhibition above about 30%
HKDC1 inh: inhibitors of human hexokinase HKDC1; inhibition, % at 20 µM; AID 493160; Q2TB90; hit rate 0.16% among 340,000; recombinant HKDC1, G6PDH/diaphorase resazurin coupled fluorescence;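 active means inhibition above about 35% when tested at 20 µM, limit read from the data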;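 further: plate controls were DMSO wells with enzyme for no effect and DMSO wells lacking enzyme for full effect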
Target sequence (Q2TB90 whole entry, looked up): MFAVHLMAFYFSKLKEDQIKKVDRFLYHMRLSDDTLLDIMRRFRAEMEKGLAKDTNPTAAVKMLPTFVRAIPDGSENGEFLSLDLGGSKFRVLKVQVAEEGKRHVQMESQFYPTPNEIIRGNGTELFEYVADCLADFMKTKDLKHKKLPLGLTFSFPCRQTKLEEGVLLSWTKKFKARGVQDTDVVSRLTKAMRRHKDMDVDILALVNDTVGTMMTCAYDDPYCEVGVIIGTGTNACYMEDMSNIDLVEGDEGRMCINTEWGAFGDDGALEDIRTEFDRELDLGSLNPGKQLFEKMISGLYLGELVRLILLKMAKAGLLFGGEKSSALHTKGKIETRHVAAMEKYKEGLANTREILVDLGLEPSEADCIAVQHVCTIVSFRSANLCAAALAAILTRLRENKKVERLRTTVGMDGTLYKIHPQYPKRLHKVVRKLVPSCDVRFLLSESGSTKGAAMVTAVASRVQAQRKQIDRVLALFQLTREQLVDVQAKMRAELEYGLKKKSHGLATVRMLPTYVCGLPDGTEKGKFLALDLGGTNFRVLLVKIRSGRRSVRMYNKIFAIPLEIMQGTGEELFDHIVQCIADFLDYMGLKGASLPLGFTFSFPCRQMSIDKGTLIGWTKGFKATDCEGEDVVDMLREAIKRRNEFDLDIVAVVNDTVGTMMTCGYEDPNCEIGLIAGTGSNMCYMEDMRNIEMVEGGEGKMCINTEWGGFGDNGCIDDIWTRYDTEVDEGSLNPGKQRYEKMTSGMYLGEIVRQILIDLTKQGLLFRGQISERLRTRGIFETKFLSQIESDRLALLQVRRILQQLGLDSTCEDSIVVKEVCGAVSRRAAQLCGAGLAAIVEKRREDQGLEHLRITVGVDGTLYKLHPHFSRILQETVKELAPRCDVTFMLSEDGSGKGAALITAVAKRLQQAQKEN
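Assay system – recombinant HKDC1 (HK5) hexokinase enzyme, produced in-house · Input – HKDC1 at 5 µg/mL · Reagent – glucose plus 1 mM ATP as hexokinase substrates · Timing – 90 min reaction incubation at room temperature, dark · Measured by – G6PDH/diaphorase-coupled fluorescence, 1 mM NADP, 100 µM resazurin, 525/613 nm · Benchmarks – DMSO-enzyme wells negative, buffer-substituted wells positive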
Diaphorase act: counter-screen for diaphorase-based assays: diaphorase activators and chemical reducers. hit rate 0.005% among 190,000. activation factor at 20 µM. Diaphorase/resazurin coupled assay, resorufin fluorescence, 16 min; hits give high values; 1 = vehicle wells, 0 = NADH-free wells;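 active means diaphorase activity raised at least twofold by the compound at 20 µM; inactive means activation factor below 2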
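Measured by – red resorufin fluorescence at 544/590 nm excitation/emission · Test system – Clostridium kluyveri diaphorase, purified enzyme · Incubation – reaction time 16 min, room temperature · Buffer or medium – 50 mM HEPES pH 7.4 with 4.542 mM MgCl2, 0.005% Tween 20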
Diaph inh CS: counter-screen for diaphorase-based assays: diaphorase inhibitors and chemical oxidizers; hit rate 0.69% among 190,000; diaphorase resazurin-to-resorufin fluorescence, NADH, 16 min; bacterial (C. kluyveri) enzyme, not human; inhibition, % at 20 µM;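 active means primary screen inhibition at 20 µM above a set limit, cut at about 50% in these data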;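 further: plate controls were DMSO with full reaction for no effect and wells lacking NADH for full effect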
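material = Clostridium kluyveri diaphorase enzyme | amount = 0.14 U/mL diaphorase, enzyme working solution | schedule = incubation 16 min, room temperature | detection = fluorescence of resorufin formed from resazurin, Ex 544/Em 590 nm | benchmarks = positive control minus NADH, DMSO neutral control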
G6PDH counter: L. mesenteroides G6PDH inhibition counter-screen; Purified L. mesenteroides G6PDH, diaphorase/resazurin coupled fluorescence, 45 min; inhibition, % at 5 µM; hit rate 0.12% among 200,000; AID 1020; in the data active means inhibition above about 50%
HKDC1 act conf2: HKDC1 (human) activation, single-dose confirmed. shares compounds with HKDC1 inh. recombinant HKDC1, G6PDH/diaphorase resazurin fluorescence; hits give low values. inhibition, % at 20 µM. hit rate 14% among 740. AID 504708;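 active means inhibition at or below a set negative limit, negative inhibition meaning the enzyme was activated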
* marks the source's active call; other numbers are inactive results; · = not tested or not shown.

SMILES	Arbovirus anti	HKDC1 inh	Diaphorase act	Diaph inh CS	G6PDH counter	HKDC1 act conf2
CC(=O)NC1C(=O)N(CCN2CCOCC2)c2ccc(F)cc21 (stereo not drawn)	·	79*	·	·	·	61
O=C1C(Cl)=C(N2CCCCCC2)C(=O)N1c1ccc(Cl)cc1	·	-1	·	·	·	·
O=C(COc1c(Br)cc(Br)c2cccnc12)N1CCCCC1	-3	7	0.7	34	4	·
CC(NC(=O)C(=O)NCCc1c[nH]c2ccccc12)c1ccccc1 (stereo not drawn)	·	-6	·	·	·	·
Cc1ccc(CNC(=O)c2cc3c(=O)n4ccccc4nc3n(Cc3ccco3)c2=N)cc1	·	9	0.1	90*	6	·
COc1cccc(CN(C)C(=O)CC2C(=O)NCCN2C2Cc3ccccc3C2)c1 (stereo not drawn)	·	-5	·	·	·	·
COc1ccc(-c2[nH]c(-c3ccc(SC)cc3)nc2SCC(=O)Nc2nccs2)cc1	-15	-54	0.8	22	0	-36*
O=C(O)c1ccc2ncsc2c1	·	41*	·	·	·	48
COCCN(CC(=O)Nc1cccc(C)c1C)C(=O)C1CCN(S(=O)(=O)c2ccccc2)CC1	·	-2	·	·	·	·
CN(c1ccc(C(=O)N2CCN(Cc3ccccc3)CC2)cc1)S(=O)(=O)c1ccccc1	·	-76	·	·	·	-24
CCOC(=O)c1ccc(N=C2C(=S)N(c3ccc(C(=O)OCC)cc3)C(=N)N2/N=C/c2ccccc2)cc1	15	-136	1	-1	2	-34
O=C(CN1CCN(S(=O)(=O)c2ccccc2[N+](=O)[O-])CC1)NC(=O)NCc1ccco1	6	-8	0.9	7	3	·
O=C(O)c1cccc2cccc(-c3c4ccc(=O)c(O)c-4oc4c(O)c(O)ccc34)c12	·	70*	·	·	·	36
CCC1C(=O)NCCN1C(=O)c1ccc2nc(Cc3cccc(Cl)c3)oc2c1 (stereo not drawn)	·	-4	·	·	·	·
COc1cc(CNc2ccc(N3CCOCC3)cc2)cc(Br)c1OC	5	-2	0.9	11	0	·
O=C(CSc1nc(-c2ccc(F)cc2)nc2c1Cc1ccccc1O2)Nc1ccc(C(=O)O)cc1	32*	44*	0.4	60*	-3	-27
COc1ccccc1Nc1ccc2c(O)cc(S(=O)(=O)O)cc2c1	·	38*	·	·	·	9
Cc1cc(OCC(=O)NCCc2ccc(S(N)(=O)=O)cc2)c2c(C)cc(=O)oc2c1	·	10	·	·	·	·
O=C1CSC(c2ccccc2O)N1Cc1ccccc1 (stereo not drawn)	·	4	·	·	·	·
CCCNC(=O)COC(=O)/C=C/c1cccc(F)c1	15	-7	1	3	2	·
CCCc1nc2oc3c(NCc4ccccn4)ncnc3c2c2c1COC(C)(C)C2	-5	34	0.6	36	-8	23
CC(=NNC(=S)N1CC2CCC(CC2)C1)c1cccc(C)n1	·	-47	·	·	·	-52*
O=C(CC1C(=O)NCCN1Cc1ccccc1C(F)(F)F)NCCn1cccn1 (stereo not drawn)	3	-7	1	2	-2	·
Cc1noc(C)c1S(=O)(=O)Nc1ccc2c(c1)C(=O)N([C@H](C)CO)C[C@H](C)[C@@H](CN(C)C(=O)NC1CCCCC1)O2	·	-2	·	·	·	·
Cc1cccc(NC(=S)N2CCN(c3ccccc3)CC2)c1	10	-10	0.9	11	6	·
O=[N+]([O-])c1ccc(Sc2cccc3cccnc23)cc1	-2	14	0.9	11	1	·
CCOC(=O)c1ccc(NC(=O)CSc2n[nH]c(-c3ccncc3)n2)cc1	3	40*	0.5	51*	-24	50
Cc1noc(C)c1S(=O)(=O)N(C)C[C@H]1Oc2ccc(NS(=O)(=O)c3ccccc3)cc2C(=O)N([C@H](C)CO)C[C@@H]1C	·	-2	·	·	·	·
Cc1nc([N+](=O)[O-])c(Br)n1CC(=O)c1ccccc1	5	8	1.1	-5	5	·
COc1cc(C2CC(=O)N3CN(c4ccccc4C)CSC3=C2C#N)cc(OC)c1OC (stereo not drawn)	4	·	0.4	59*	25	·
